# Test: Binding affinity to Mycobacterium tuberculosis FabB C171Q mutant expressed in Mycobacterium smegmatis MC2 155 by intrinsic tryptophan fluorescence quenching-based fluorimetric method
# In short: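 Kd by quenching of intrinsic tryptophan fluorescence (excitation 280 nm, emission 337 nm). Inhibitor stocks in DMSO or buffer were titrated into 1 μM His-tag-purified enzyme in 50 mM Tris-HCl, 150 mM NaCl, 1 mM DTT, pH 8.5. mtFabB was expressed in M. smegmatis MC²155; saFabF was expressed in E. coli BL21(DE3) pLysS.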
row,SMILES,Ki
1,C=C/C(C)=C/[C@@]1(C)SC(=O)C(C)=C1O [THIOLACTOMYCIN],175 µM
2,C=C/C(C)=C/[C@@]1(C)SC(=O)C=C1OCC(=O)NCCNC(=O)OC(C)(C)C,> 200 µM
3,C=C/C(C)=C/[C@@]1(C)SC(=O)C=C1OCC(=O)NCCN=[N+]=[N-],> 200 µM

# From ChEMBL document CHEMBL4425098, “Thiolactomycin-Based Inhibitors of Bacterial β-Ketoacyl-ACP Synthases with in Vivo Activity” (J Med Chem, 2016)
